From ChEMBL document CHEMBL1128176 (J Med Chem, 1995)

Biological target: Leukotriene B4 receptor (Cavia porcellus)
Assay: Binding affinity towards Leukotriene B4 receptor guinea pig lung membrane using [3H]LTB4 as radioligand

Compound | Ki [nM]
CCCc1c(OCCCOc2cc(O)c(-c3ccccc3)cc2CC)cccc1Oc1cccc(F)c1C(=O)O | 14
CCCc1c(OCCCOc2cc(O)c(-c3ccc(F)cc3)cc2CC)cccc1Oc1cccc(F)c1C(=O)O | 9.5
CCCc1c(OCCCOc2cc(O)c(-c3ccc(F)cc3)cc2CC)cccc1[S+]([O-])c1ccccc1C(=O)O (stereo not drawn) | 1.4
CCc1cc(-c2ccc(F)cc2)c(O)cc1OCCCOc1ccc2c(=O)c3cc(C(=O)O)ccc3oc2c1CCC(=O)O | 0.04
CCc1cc(-c2ccc(F)cc2)c(O)cc1OCCCOc1cccc(OC)c1CCC(=O)O | 6.4
CCCc1c(OCCCOc2cc(O)c(-c3ccccc3)cc2CC)cccc1Oc1ccccc1C(=O)O | 16
CCCc1c(OCCCOc2cc(O)c(-c3ccc(F)cc3)cc2CC)cccc1Sc1ccccc1C(=O)O | 11
CCc1cc(-c2ccc(F)cc2)c(O)cc1OCCCOc1cccc(Oc2ccccc2C(=O)O)c1CC(C)C | 14
CCCc1c(OCCCCCOc2cc(O)c(-c3ccc(F)cc3)cc2CC)cccc1Oc1ccccc1C(=O)O | 6.8
CCc1cc(-c2ccc(F)cc2)c(O)cc1OCCCOc1ccc2c(=O)c3ccccc3oc2c1CCC(=O)O | 4
CCCc1c(OCCCOc2cc(O)c(-c3ccc(F)cc3)cc2CC)cccc1Oc1ccccc1C(=O)O [ETALOCIB] | 6.6
CCCCc1c(OCCCOc2cc(O)c(-c3ccc(F)cc3)cc2CC)cccc1Oc1ccccc1C(=O)O | 16
CCc1cc(-c2ccc(F)cc2)c(O)cc1OCCCOc1ccccc1CCC(=O)O | 3.8
CCCc1c(OCCCCOc2cc(O)c(-c3ccc(F)cc3)cc2CC)cccc1Oc1ccccc1C(=O)O | 19
CCc1cc(-c2ccc(F)cc2)c(O)cc1OCCCOc1cccc(Oc2ccccc2C(=O)O)c1Cc1ccccc1 | 55
CCc1cc(-c2ccccc2)c(O)cc1OCCCOc1ccc2c(=O)c3cc(C(=O)O)ccc3oc2c1CCC(=O)O | 0.11
CCc1cc(-c2ccccc2)c(O)cc1OCCCOc1ccc2c(=O)c3ccccc3oc2c1CCC(=O)O | 12
CCCc1c(OCCCOc2cc(O)c(-c3ccc(F)cc3)cc2CC)cccc1Oc1cc(F)ccc1C(=O)O | 19
CCCc1c(OCCCOc2cc(O)c(-c3ccc(F)cc3)cc2CC)cccc1Oc1ccccc1CC(=O)O | 8.4
CCc1cc(-c2ccc(F)cc2)c(O)cc1OCCCOc1ccccc1CCc1nnn[nH]1 | 15
CCCc1c(OCCCOc2cc(O)c(-c3ccc(F)cc3)cc2CC)ccc2c1OC(C(=O)O)CC2 (stereo not drawn) | 4.4
CCCc1c(OCCCOc2cc(O)c(-c3ccccc3)cc2CC)ccc2c1OC(C(=O)O)CC2 (stereo not drawn) | 2.8
CCCc1c(OCCCOc2cc(O)c(-c3ccc(F)cc3)cc2CC)cccc1C(=O)c1ccccc1C(=O)O | 11

Biological target: T1, Leukotriene B4 receptor (Homo sapiens, UniProt Q9NPC1+Q15722)
Assay: Binding affinity towards human LTB4 receptor measured as inhibition of binding of [3H]LTB4 to isolated human neutrophils

Compound | Ki [nM]
CCCc1c(OCCCOc2cc(O)c(-c3ccccc3)cc2CC)cccc1Oc1cccc(F)c1C(=O)O | 10
CCCc1c(OCCCOc2cc(O)c(-c3ccc(F)cc3)cc2CC)cccc1Oc1cccc(F)c1C(=O)O | 4.4
CCCc1c(OCCCOc2cc(O)c(-c3ccc(F)cc3)cc2CC)cccc1[S+]([O-])c1ccccc1C(=O)O (stereo not drawn) | 14
CCc1cc(-c2ccc(F)cc2)c(O)cc1OCCCOc1ccc2c(=O)c3cc(C(=O)O)ccc3oc2c1CCC(=O)O | 0.47
CCc1cc(-c2ccc(N(C)C)cc2)c(O)cc1OCCCCCC(C)(C)c1nn[nH]n1 | 16
CCc1cc(-c2ccc(F)cc2)c(O)cc1OCCCOc1cccc(OC)c1CCC(=O)O | 8.3
CCCc1c(OCCCOc2cc(O)c(-c3ccccc3)cc2CC)cccc1Oc1ccccc1C(=O)O | 19
CCc1cc(-c2ccc(F)cc2)c(O)cc1OCCCOc1cccc(OCCCCC(=O)O)c1CCC(=O)O | 2.3
CCc1cc(-c2cccc(C(F)(F)F)c2)c(O)cc1OCCCCCC(C)(C)c1nn[nH]n1 | 33
CCc1cc(-c2ccc(F)cc2)c(O)cc1OCCCOc1cccc(OCCCCc2nnn[nH]2)c1CCC(=O)O | 2.3
CCCc1cc(CC)c(OCCCCCC(C)(C)c2nn[nH]n2)cc1O | 9.3
CCCc1c(OCCCOc2cc(O)c(-c3ccc(F)cc3)cc2CC)cccc1Sc1ccccc1C(=O)O | 350
CCc1cc(-c2ccc(F)cc2)c(O)cc1OCCCOc1cccc(Oc2ccccc2C(=O)O)c1CC(C)C | 36
CCCc1c(OCCCCCOc2cc(O)c(-c3ccc(F)cc3)cc2CC)cccc1Oc1ccccc1C(=O)O | 150
CCc1cc(-c2ccc(F)cc2)c(O)cc1OCCCOc1ccc2c(=O)c3ccccc3oc2c1CCC(=O)O | 36
CCCc1c(OCCCOc2cc(O)c(-c3ccc(F)cc3)cc2CC)cccc1Oc1ccccc1C(=O)O [ETALOCIB] | 17
CCCCc1c(OCCCOc2cc(O)c(-c3ccc(F)cc3)cc2CC)cccc1Oc1ccccc1C(=O)O | 34
CCc1cc(-c2ccc(F)cc2)c(O)cc1OCCCOc1ccccc1CCC(=O)O | 8
CCCc1c(OCCCCOc2cc(O)c(-c3ccc(F)cc3)cc2CC)cccc1Oc1ccccc1C(=O)O | 39
CCc1cc(-c2ccc(F)cc2)c(O)cc1OCCCOc1cccc(Oc2ccccc2C(=O)O)c1Cc1ccccc1 | 390
CCc1cc(-c2ccccc2)c(O)cc1OCCCOc1ccc2c(=O)c3cc(C(=O)O)ccc3oc2c1CCC(=O)O | 0.51
CCc1cc(-c2ccccc2)c(O)cc1OCCCOc1ccc2c(=O)c3ccccc3oc2c1CCC(=O)O | 22
CCCc1c(OCCCOc2cc(O)c(-c3ccc(F)cc3)cc2CC)cccc1Oc1cc(F)ccc1C(=O)O | 48
CCCc1c(OCCCOc2cc(O)c(-c3ccc(F)cc3)cc2CC)cccc1Oc1ccccc1CC(=O)O | 210
CCc1cc(-c2ccc(F)cc2)c(O)cc1OCCCOc1ccccc1CCc1nnn[nH]1 | 15
CCCc1c(OCCCOc2cc(O)c(-c3ccc(F)cc3)cc2CC)ccc2c1OC(C(=O)O)CC2 (stereo not drawn) | 3.8
CCc1cc(-c2ccccn2)c(O)cc1OCCCCCC(C)(C)c1nn[nH]n1 | 453
CCc1cc(-c2ccc(F)cc2)c(O)cc1OCCCOc1cccc(OCCCCC(=O)N(C)C)c1CCC(=O)O | 3.1
CCCc1c(OCCCOc2cc(O)c(-c3ccccc3)cc2CC)ccc2c1OC(C(=O)O)CC2 (stereo not drawn) | 3.3
CCCc1c(OCCCOc2cc(O)c(-c3ccc(F)cc3)cc2CC)cccc1C(=O)c1ccccc1C(=O)O | 35

Biological target: T1, Leukotriene B4 receptor
Assay: Inhibition of LTB4 induced expression of human neutrophil integrin CD11b/CD18.
Type: functional
Procedure, shortened: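 Human neutrophils stimulated with LTB4; test agents, mostly as sodium salts, dissolved in dilute sodium bicarbonate vehicle. Integrin CD11b/CD18 surface expression read by flow cytometry. IC50 derived from inhibition of LTB4-induced up-regulation. Where SEM is given, the value is the mean of at least four determinations.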

Compound | IC50 [nM]
CCCc1c(OCCCOc2cc(O)c(-c3ccccc3)cc2CC)cccc1Oc1cccc(F)c1C(=O)O | 3.2
CCCc1c(OCCCOc2cc(O)c(-c3ccc(F)cc3)cc2CC)cccc1Oc1cccc(F)c1C(=O)O | 2.5
CCCc1c(OCCCOc2cc(O)c(-c3ccc(F)cc3)cc2CC)cccc1[S+]([O-])c1ccccc1C(=O)O (stereo not drawn) | 95
CCc1cc(-c2ccc(F)cc2)c(O)cc1OCCCOc1cccc(OC)c1CCC(=O)O | 64
CCCc1c(OCCCOc2cc(O)c(-c3ccccc3)cc2CC)cccc1Oc1ccccc1C(=O)O | 11
CCc1cc(-c2ccc(F)cc2)c(O)cc1OCCCOc1cccc(OCCCCC(=O)O)c1CCC(=O)O | 13
CCCc1c(OCCCOc2cc(O)c(-c3ccc(F)cc3)cc2CC)cccc1Sc1ccccc1C(=O)O | 7.4
CCc1cc(-c2ccc(F)cc2)c(O)cc1OCCCOc1cccc(Oc2ccccc2C(=O)O)c1CC(C)C | 8.5
CCCc1c(OCCCCCOc2cc(O)c(-c3ccc(F)cc3)cc2CC)cccc1Oc1ccccc1C(=O)O | 9.5
CCCc1c(OCCCOc2cc(O)c(-c3ccc(F)cc3)cc2CC)cccc1Oc1ccccc1C(=O)O [ETALOCIB] | 3.3
CCCCc1c(OCCCOc2cc(O)c(-c3ccc(F)cc3)cc2CC)cccc1Oc1ccccc1C(=O)O | 14
CCc1cc(-c2ccc(F)cc2)c(O)cc1OCCCOc1ccccc1CCC(=O)O | 31
CCCc1c(OCCCCOc2cc(O)c(-c3ccc(F)cc3)cc2CC)cccc1Oc1ccccc1C(=O)O | 5.1
CCc1cc(-c2ccc(F)cc2)c(O)cc1OCCCOc1cccc(Oc2ccccc2C(=O)O)c1Cc1ccccc1 | 220
CCCc1c(OCCCOc2cc(O)c(-c3ccc(F)cc3)cc2CC)cccc1Oc1cc(F)ccc1C(=O)O | 2.7
CCCc1c(OCCCOc2cc(O)c(-c3ccc(F)cc3)cc2CC)cccc1Oc1ccccc1CC(=O)O | 7.8
CCCc1c(OCCCOc2cc(O)c(-c3ccc(F)cc3)cc2CC)ccc2c1OC(C(=O)O)CC2 (stereo not drawn) | 17
CCc1cc(-c2ccc(F)cc2)c(O)cc1OCCCOc1cccc(OCCCCC(=O)N(C)C)c1CCC(=O)O | 7.8
CCCc1c(OCCCOc2cc(O)c(-c3ccccc3)cc2CC)ccc2c1OC(C(=O)O)CC2 (stereo not drawn) | 110
CCCc1c(OCCCOc2cc(O)c(-c3ccc(F)cc3)cc2CC)cccc1C(=O)c1ccccc1C(=O)O | 13
